Measured values taken from ChEMBL document CHEMBL3352492, “Selenorhodamine photosensitizers for photodynamic therapy of P-glycoprotein-expressing cancer cells” (J Med Chem, 2014).
Calls of active or inactive are those of the source. No cut-off for these calls is given here.

What was measured:
[1] = Photo-stability assessed as drug degradation exposed to after 230 Jcm'-2 of continuous illumination with 500 to 800 nm light in solutions of 10% CH3OH in pH 7.4 buffer; assay type: physicochemical; conditions: solution of 10% CH3OH in pH 7.4 buffer, read-out: Drug degradation
[2] = test system: Colon 26; test: Potentiation of doxorubicin-induced cytotoxicity against mouse Colon 26 cells at 0.15 uM incubated in dark for 1 hr by sulforhodamine B assay; assay type: functional, cell-based
In short: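 Colo-26 cells were plated at 10 000/well and held 24 h. Doxorubicin (0.005–5.0 μM) was applied with or without 0.15 μM selenorhodamine, with Dox-only and dye-only controls, for 1 h in the dark with no irradiation. Medium was replaced, then 48 h at 37 °C, 5% CO₂. Surviving fraction by sulforhodamine B assay (570 nm); six replicates; Student's t-test pairwise.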

[3] = test system: Colon 26; test: Potentiation of 1 uM doxorubicin-induced cytotoxicity against mouse Colon 26 cells assessed as cell surviving fraction at 0.15 uM incubated in dark for 1 hr then irradiated with light dose of 1 Jcm'-2 of 611 nm laser light measured after 48 hrs by sulforhodamine B assay; assay type: functional
In short: (§1)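 Colo-26 cells were plated at 10 000/well and held 24 h. Doxorubicin (0.005, 0.05, 0.5, 1.0 or 5.0 μM) was added with 0.15 μM selenorhodamine, both diluted in RPMI from stocks, with Dox-only and dye-only wells. After 1 h in the dark, cells were laser-irradiated at λmax ± 2 nm, 3.2 mW cm⁻², 1 J cm⁻². Fresh medium, then 48 h at 37 °C, 5% CO₂. Surviving fraction by SRB absorbance at 570 nm; six replicates.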

[4] = Permeability in MDCK2-MDR1 cells assessed as cell associated fraction by measuring mass fraction extracted from cell monolayer by methanol wash after 1 hr flux in apical to basolateral direction at 5 uM in presence of 4.3 mg/ml BSA and in absence of P-gp inhibitor LSN335984 by mass spectrometry; assay type: ADME, cell-based, Canis lupus familiaris; conditions: dog, mdck-ii
In short: (§2)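 MDCKII-MDR1 cells seeded at 50 000 cells cm^-2 on Transwell polycarbonate filters, used on day 6. After a rinse in DPBSH at 37 °C, monolayers were preincubated 30 min in 4.3 mg mL^-1 BSA/DPBSH with or without 5 μM P-gp inhibitor LSN 335984. Then 5 μM dye was added apically and run 1 h AB flux at 37 °C with nutation. Monolayers were rinsed in cold DPBS and extracted 3 min in methanol, and compound was quantified by LC-MS/MS. Cell-associated value is the percentage of added mass recovered.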

[5] = test system: Colon 26; test: Photo-toxicity against mouse Colon 26 cells at 0.15 uM incubated in dark for 1 hr then irradiated with light dose of 1 Jcm'-2 of 611 nm laser light measured after 48 hrs by sulforhodamine B assay; assay type: functional, cell-based
In short: (§3)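 Colo-26 murine colon carcinoma cells were grown in RPMI 1640 with L-glutamine, 10% FBS and 1% penicillin–streptomycin. They were plated at 10 000 cells/well and held 24 h. Selenorhodamine was added at 0.15 μM (final) and cells were kept 1 h in the dark. Cells were then irradiated with a tunable dye laser at λmax ± 2 nm, 3.2 mW cm⁻², to 1 J cm⁻². Medium was replaced, followed by 48 h at 37 °C, 5% CO₂. Viability was read by sulforhodamine B at 570 nm.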

[6] = Photo-stability assessed as drug degradation exposed to after 230 Jcm'-2 of continuous illumination with 350 to 800 nm light in solutions of 10% CH3OH in pH 7.4 buffer; assay type: physicochemical; conditions: solution of 10% CH3OH in pH 7.4 buffer, read-out: Drug degradation
[7] = test system: Colon 26; test: Potentiation of 0.5 uM doxorubicin-induced cytotoxicity against mouse Colon 26 cells at 0.15 uM incubated in dark for 1 hr then irradiated with light dose of 1 Jcm'-2 of 611 nm laser light measured after 48 hrs by sulforhodamine B assay; assay type: functional, cell-based; in short: as §1
[8] = test system: Colon 26; test: Photo-toxicity in mouse Colon 26 cells assessed as reduction in cell surviving fraction at 1 Jcm'-2 of continuous illumination with 350 to 700 nm light incubated for 48 hrs by sulforhodamine B assay; assay type: functional, cell-based; conditions: Colon 26, 48 h
In short: (§4)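 Colo-26 cells were incubated 1 h in the dark with 0.1–0.5 μM […], then irradiated up to 1.0 J cm^-2 with 350–700 nm tungsten–halogen light (3.7–4.1 mW cm^-2). Cells were kept 48 h and survival was measured by sulforhodamine B assay.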

[9] = test system: Colon 26; test: Drug uptake in mouse Colon 26 cells at 0.5 uM in absence of 100 uM verapamil by flow cytometry; assay type: ADME, cell-based; conditions: colon 26, 0.5 µM
In short: (§5)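 Colo-26 cells given 0.5 μM dye for 1 h, with or without 100 μM verapamil. Uptake read by flow cytometry as relative fluorescence, excitation 561 nm and emission 710 nm. Error bars are SD.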

[10] = test system: Colon 26; test: Photo-toxicity in mouse Colon 26 cells assessed as reduction in cell surviving fraction at 0.15 uM at 1 Jcm'-2 of continuous illumination with 350 to 700 nm light incubated for 48 hrs by sulforhodamine B assay; assay type: functional, cell-based
[11] = Lipophilicity, log P of the compound by pH 7.4 at 23 degC by UV-visible spectrophotometry based shake flask method; assay type: physicochemical; conditions: buffer
In short: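 Shake-flask method. A saturated n-octanol solution of dye was mixed with an equal volume of PBS, pH 7.4, at 23 °C for 3–5 min, then left 1 h to settle. The concentration in each layer was measured by UV–visible spectrophotometry.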

[12] = Permeability in MDCK2-MDR1 cells assessed as cell associated fraction by measuring mass fraction extracted from cell monolayer by methanol wash after 1 hr flux in apical to basolateral direction at 5 uM in presence of 4.3 mg/ml BSA and in presence of P-gp inhibitor LSN335984 by mass spectrometry; assay type: ADME, cell-based, Canis lupus familiaris; conditions: dog, mdck-ii; in short: as §2
[13] = test system: Colon 26; test: Photo-toxicity in mouse Colon 26 cells assessed as reduction in cell surviving fraction at 0.5 Jcm'-2 of continuous illumination with 350 to 700 nm light incubated for 48 hrs by sulforhodamine B assay; assay type: functional, cell-based; conditions: Colon 26, 48 h; in short: as §4
[14] = test system: Colon 26; test: Photo-toxicity in mouse Colon 26 cells assessed as reduction in cell surviving fraction at 15 Jcm'-2 of continuous illumination with 360 to 800 nm light incubated for 48 hrs by sulforhodamine B assay; conditions: Colon 26, 48 h
[15] = test system: Colon 26; test: Drug uptake in mouse Colon 26 cells at 0.5 uM in presence of 100 uM verapamil by flow cytometry; assay type: ADME, cell-based; conditions: colon 26, 0.5 µM; in short: as §5
[16] = test system: Colon 26; test: Photo-toxicity in mouse Colon 26 cells assessed as reduction in cell surviving fraction at =< 0.5 uM and up to 1 Jcm'-2 of continuous illumination with 350 to 700 nm light incubated for 48 hrs by sulforhodamine B assay; assay type: functional, cell-based
In short: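 Colo-26 cells, 10 000 per well, grown 24 h in RPMI 1640 with 10% FBS. Dye at ≤0.5 μM for 1 h in the dark. Irradiated up to 1.0 J cm^-2 with 350–700 nm tungsten–halogen light at 3.7–4.1 mW cm^-2, then 48 h at 37 °C. Survival by sulforhodamine B at 570 nm.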

[17] = test system: Colon 26; test: Dark toxicity in mouse Colon 26 cells assessed as cell surviving fraction at 0.1 to 0.5 uM incubated for 1 hr by sulforhodamine B assay; assay type: cell-based; conditions: colon 26, 1 h
In short: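 Colo-26 murine colon carcinoma cells, 10 000 per well, grown 24 h in RPMI 1640 with 10% FBS. Dye at 0.1–0.5 μM for 1 h in the dark, then fresh medium and 48 h at 37 °C, 5% CO2. Viability by sulforhodamine B, absorbance at 570 nm, reported as surviving fraction.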

[18] = Selectivity index, ratio of LD50 dark toxicity against mouse Colon 26 cells to EC50 for Photo-toxicity against mouse Colon 26 cells 1 Jcm'-2 of continuous illumination with 350 to 700 nm light; assay type: cell-based; conditions: read-out: Ratio LD50/EC50
[19] = test system: Colon 26; test: Photo-toxicity in mouse Colon 26 cells assessed as reduction in cell surviving fraction at 0.15 uM at >5 Jcm'-2 of continuous illumination with 350 to 700 nm light incubated for 48 hrs by sulforhodamine B assay; assay type: functional, cell-based
[20] = test system: Colon 26; test: Photo-toxicity against mouse Colon 26 cells at 0.15 uM incubated in dark for 1 hr then irradiated with light dose of 1 Jcm'-2 of 613 nm laser light measured after 48 hrs by sulforhodamine B assay; assay type: functional, cell-based; in short: as §3
[21] = test system: Colon 26; test: Potentiation of doxorubicin-induced cytotoxicity against mouse Colon 26 cells at 0.15 uM incubated in dark for 1 hr then irradiated with light dose of 1 Jcm'-2 of 613 nm laser light measured after 48 hrs by sulforhodamine B assay; assay type: functional, cell-based; in short: as §1

SMILES	Activity [2]	EC50 [8] [µM]	Drug uptake [9]	logD [11]	EC50 [13] [µM]	fold change (FC) [15]	Activity [16]	Activity [17]	other results
CN1CCC(C)(C)c2cc3c(-c4ccc(C(=S)N5CCCCC5)s4)c4ccc(=[N+](C)C)cc-4[se]c3cc21.[Cl-]	inactive	0.14	Active	1.61	0.22	–	–	–	degraded [1]: 50%; Activity [3]: <=0.2; Activity [4]: 45%; Activity [5]: Active; degraded [6]: 50%; Activity [7]: Active; Activity [10]: Active; Activity [12]: 55%
CN(C)c1ccc(-c2cc(-c3ccc(N)cc3)[s+]c(-c3ccc(N)cc3)c2)cc1	–	–	–	–	–	–	–	–	EC50 [14]: 0.07 µM
CCN(CC)C(=S)c1ccc(-c2c3ccc(=[N+](C)C)cc-3sc3cc4c(cc23)C(C)(C)CCN4C)s1.F[P-](F)(F)(F)(F)F	–	–	Active	–	–	1.3	inactive	> 0.95	–
CCN(CC)C(=S)c1ccc(-c2c3ccc(=[N+](C)C)cc-3[se]c3cc4c(cc23)C(C)(C)CCN4C)s1.[Cl-]	inactive	0.17	Active	2.41	0.2	1.3	–	–	selectivity ratio [18]: 56; degraded [1]: 50%; Activity [3]: <=0.2; Activity [5]: Active; degraded [6]: 50%; Activity [7]: Active; Activity [10]: Active
CN1CCC(C)(C)c2cc3c(-c4ccc(C(=S)N5CCCCC5)s4)c4ccc(=[N+](C)C)cc-4sc3cc21.F[P-](F)(F)(F)(F)F	–	–	Active	–	–	–	inactive	> 0.95	Drug uptake [15]: Not Active
CCN(CC)C(=O)c1ccc(-c2c3ccc(=[N+](C)C)cc-3sc3cc4c(cc23)C(C)(C)CCN4C)s1.F[P-](F)(F)(F)(F)F	–	–	–	–	–	7	inactive	> 0.95	–
CCN(CC)C(=O)c1ccc(-c2c3ccc(=[N+](C)C)cc-3[se]c3cc4c(cc23)C(C)(C)CCN4C)s1.[Cl-]	inactive	0.3	–	2.26	0.31	5	–	–	selectivity ratio [18]: 26; Activity [19]: Active; Activity [20]: inactive; Activity [21]: inactive
CN1CCC(C)(C)c2cc3c(-c4ccc(C(=O)N5CCCCC5)s4)c4ccc(=[N+](C)C)cc-4[se]c3cc21.[Cl-]	inactive	0.41	–	2.23	> 0.5	–	–	–	Activity [4]: 16%; Activity [20]: inactive; Activity [12]: 39%; Activity [21]: inactive
CN1CCC(C)(C)c2cc3c(-c4ccc(C(=O)N5CCCCC5)s4)c4ccc(=[N+](C)C)cc-4sc3cc21.F[P-](F)(F)(F)(F)F	–	–	–	–	–	–	inactive	> 0.95	–
